This excerpt belongs to a sample that is enriched for hits.
UPR XBP1 act – adaptive UPR (XBP1) activation; CHO-XBP1 luciferase reporter, IRE1-XBP1 UPR activation, luminescence; percent of tunicamycin response, DMSO as zero; activation, % at 20 µM; actives 0.33% (n = 330,000); AID 463104;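 active = versus positive control, 20 µM dose yields 30% or more activation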
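Assay system: IRE1-XBP1 luciferase reporter CHO line. Input: 1000 cells/well. Buffer or medium: F12 with 10% serum. Doses: 20 µM, 1% DMSO. Times: overnight seeding at 37 °C, 6 h compound treatment at 37 °C. Technique: Steady-Glo luciferase glow luminescence, 10 min after reagent addition.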
UPR CHOP act – apoptotic UPR (CHOP) activation | actives 0.34% (n = 330,000) | AID 449763 | CHO-CHOP luciferase reporter, luminescence; percent of tunicamycin response over DMSO baseline | activation, % at 10 µM;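 active = at 10 µM dose, activation of 40% or more, normalized to positive control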
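Material: CHO-CHOP cells, stable luciferase reporter of PERK-eIF2a-CHOP signalling; quantity: 500 reporter cells seeded per well; buffer or medium: F12 medium containing 10% fetal bovine serum; compound: one dose, 10 µM in 0.5% DMSO; incubation: 6 h compound treatment, 37 °C; measured by: Steady-Glo luciferase luminescence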
Beta2AR agonist – agonists of human beta-2 adrenergic receptor inducing internalization | Am2.2-beta2AR cells, FAP receptor internalization, flow cytometry | response, % (test concentration not listed) | actives 0.43% (n = 340,000);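 active = response above a set limit, near 3 SD of response in nonfluorescent compounds, cut at about 42% in these data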
Target sequence (P07550 whole entry, looked up): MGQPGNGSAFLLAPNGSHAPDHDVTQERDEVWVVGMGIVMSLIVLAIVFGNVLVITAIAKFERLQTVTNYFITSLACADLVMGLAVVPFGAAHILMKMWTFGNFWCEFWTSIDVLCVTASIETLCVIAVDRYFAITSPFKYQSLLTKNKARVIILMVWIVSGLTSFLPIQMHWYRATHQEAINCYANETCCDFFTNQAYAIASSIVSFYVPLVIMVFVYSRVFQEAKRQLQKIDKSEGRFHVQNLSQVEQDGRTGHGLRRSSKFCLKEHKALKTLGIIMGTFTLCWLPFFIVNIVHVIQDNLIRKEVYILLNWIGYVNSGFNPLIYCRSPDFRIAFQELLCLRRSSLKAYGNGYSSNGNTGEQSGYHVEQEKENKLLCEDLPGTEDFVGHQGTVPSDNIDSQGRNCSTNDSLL
pCIP destab – compounds decreasing mouse p/CIP protein stability; Q05BA5; F442A p/CIP-EGFP cells, EGFP fluorescence, 16 h; decrease of EGFP signal, % at 10 µM; actives 0.01% (n = 290,000);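 active = EGFP signal decrease of at least 30% at 10 µM or well 3 SD below plate mean, unless failing retest; inactive = the rest, including hits failing retest or dose response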
Dynein cargo inh – blocks dynein driven cargo transport along microtubules | 3617.4 mouse cells, GR-EGFP nuclear translocation imaging; test concentration mostly 20 µM; stimulated with dexamethasone, 1 µM; hits give low values | z-score, hits read low | actives 0.47% (n = 220,000) | AID 1381;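 active = plate z-score of nuclear minus cytoplasmic receptor signal below a set negative limit, without overly bright fluorescence or cell loss, cut at about -3.5 in these data, passing the limit was not always enough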;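 note: z-score of nuclear minus cytoplasmic ring GR-EGFP intensity difference per well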
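Medium: Induction medium lacking tetracycline, stripped serum | Probe or stimulus: 1.0 µM final dexamethasone stimulus | Schedule: 48 h induction, then 1 h compound, then 30 min agonist, 37 °C | Signal: Automated 10x imaging of fixed Hoechst-stained cells | Evaluation: Per-cell GR-EGFP intensity, nucleus versus surrounding cytoplasmic ring, well-averaged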
CHOP inhibitor – CHOP inhibition in unfolded protein response; actives 3.8% (n = 220,000); inhibition, % at 10 µM; AID 2732; CHO-K1 CHOP-promoter luciferase, tunicamycin-induced, 15-18 h;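 active = compounds that reduced the stress-induced luciferase reporter signal by more than about 70% of percent inhibition, limit read from the data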
CHOP confirm – confirmation of CHOP induction inhibitors; actives 45% (n = 2,100); CHO-CHOP promoter luciferase reporter, tunicamycin-induced, luminescence; inhibition, % at 10 µM; AID 504437; shares compounds with CHOP inhibitor;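 active = mean of three repeat readings of reporter signal inhibition above a set limit, cut at about 70% in these data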
Hits are given with their value; 0 = inactive; - = no result shown.

SMILES	UPR XBP1 act	UPR CHOP act	Beta2AR agonist	pCIP destab	Dynein cargo inh	CHOP inhibitor	CHOP confirm
COCc1nnc(NC(=O)c2c(-c3c(Cl)cccc3Cl)noc2C)s1	0	0	0	0	-	-	-
COc1ccc(-c2cc(OC(=O)c3ccc(F)cc3)c3c(C)oc(C)c3c(=O)c2)cc1	0	0	-	0	0	0	-
CCOc1ccsc1C(=O)NNC(=O)c1ccco1	0	0	0	0	-	-	-
Cc1ccccc1OCC(=O)N/N=C/C=C/c1ccccc1	0	0	0	0	0	0	-
COc1ccc(-n2cc(-c3ccccc3)c3c(NCCCN4CCOCC4)ncnc32)cc1	0	0	0	0	0	0	-
O=C(c1ccco1)N1CCN(c2c(-c3ccccc3)c3cc(Cl)ccc3[nH]c2=O)CC1	0	0	0	0	0	97.5	115.2
CN(C)c1ccc(C(CNS(=O)(=O)c2ccc(F)cc2)c2c[nH]c3ccccc23)cc1 (stereo unspecified)	0	0	0	0	0	107.0	0
O=C(NC1CCCC1)C(c1ccc(F)cc1)N(C(=O)c1csnn1)C1CC1 (stereo unspecified)	0	0	0	0	-	-	-
COc1c(CC=C(C)C)cc(C2CC(=O)c3c(O)cc(O)cc3O2)cc1CC=C(C)C (stereo unspecified)	0	0	0	0	0	104.5	109.5
CCCn1nc(NS(C)(=O)=O)c2cc3cccc(C)c3nc21	0	0	0	0	0	0	-
Cc1ccc(-c2nc(Nc3ccc(O)cc3)c3ccccc3n2)cc1	0	0	0	0	-	-	-
CC1Sc2ccc(C(=O)Nc3ncccc3O)cc2NC1=O (stereo unspecified)	0	0	0	-	-	-	-
C=CCC(Nc1ccccc1)C12C=CC(O1)C(C(=O)OC)=C2C(=O)OC (stereo unspecified)	0	0	0	0	0	112	0
COc1ccc(C(=O)CSc2nnc(-c3ccc(C)cc3)o2)cc1	0	0	0	0	0	0	-
Cc1ccc2sc(N(CCCN(C)C)C(=O)c3nc4ccccc4s3)nc2c1C	0	0	0	0	0	103.5	95.9
CCOc1ccc(Cn2c3ccc(OC)cc3c3nc4ccccc4nc32)cc1	-	-	0	0	0	105.5	0
CCOC(=O)c1oc2ccc(S(=O)(=O)n3nc(-c4ccc(C)cc4)cc3N)cc2c1C	0	0	0	0	0	97	0
NC(=O)c1ccc(C(F)(F)F)n(Cc2ccc(Cl)cc2)c1=O	0	0	0	0	0	97	82
Cc1ccc(NC(=O)CSC2=C(C#N)C(c3ccco3)C3=C(CC(C)(C)CC3=O)N2)cc1 (stereo unspecified)	0	0	0	0	0	100	0
O=C(O)c1cccc(NC2=C(Cl)C(=O)c3ccccc3C2=O)c1	-	-	0	0	0	0	-
CCOC(=O)c1c(-c2cccs2)csc1NC(C)=O	0	0	0	0	0	0	-
Cc1ccc(-c2n[nH]c(=S)n2/N=C/c2c(C)nn(-c3ccccc3)c2C)cc1	0	0	0	0	0	108.7	0
COc1ccc(C(=O)NC(=S)Nc2ccccc2[N+](=O)[O-])cc1OC	0	0	0	0	0	0	-
O=C(NCc1ccco1)/C(=C/c1cccc(C(F)(F)F)c1)c1nc2ccccc2[nH]1	0	0	0	0	0	96	0
O=C(Nc1ccccc1)Nc1nc(-c2ccc(F)cc2)cs1	0	0	0	0	0	106	0
Fc1ccc(-n2nnnc2-c2cnc(-c3cccs3)nc2C(F)(F)F)cc1	0	0	0	0	0	105	121
CCOC(=O)N1CCN(C(=O)c2cc3cc(OC)c(OC)cc3[nH]2)CC1	0	0	0	0	-	-	-
COc1ccc(NC(=O)/C(C#N)=C\c2ccc(Br)o2)cc1	0	0	0	0	0	0	-

Bioassay records as filed in PubChem.
